Activity calls are given as the source filed them. The calls are words filed in the database; no cut-off is given here.
Experiments:
Staphylococcus aureus [1] = test: Synergistic potentiation of ciprofloxacin-induced antimicrobial activity against norA deleted Staphylococcus aureus SA-K1902 at 0.78 to 100 ug/ml by microdilution method based Checkerboard assay; type: functional, organism-based
Staphylococcus aureus [2] = test: Synergistic potentiation of EtBr-induced antimicrobial activity against mepA deficient Staphylococcus aureus SA-K2885 at 0.78 to 100 ug/ml by microdilution method based Checkerboard assay; type: organism-based; settings: in vivo
Method in brief: (§1)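 Checkerboard combination of EtBr with compound, using broth microdilution MICs. SA-K2886 (norA-deleted, pALC2073-mepA) and SA-K2885 (norA-deleted, empty pALC2073) were run with 0.05 µg/mL tetracycline in all experiments to induce the xyl/tetO promoter.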

[3] = biological target: T1, Multidrug export protein MepA (Staphylococcus aureus (strain NCTC 8325)) (UniProt Q2G140); test: Inhibition of MepA in Staphylococcus aureus SA-K2886 assessed as synergistic potentiation of EtBr-induced antimicrobial activity by measuring […] at 3.13 ug/ml by microdilution method based Checkerboard assay (reference value: 25 ug/ml); method in brief: as §1
T1 sequence (whole entry): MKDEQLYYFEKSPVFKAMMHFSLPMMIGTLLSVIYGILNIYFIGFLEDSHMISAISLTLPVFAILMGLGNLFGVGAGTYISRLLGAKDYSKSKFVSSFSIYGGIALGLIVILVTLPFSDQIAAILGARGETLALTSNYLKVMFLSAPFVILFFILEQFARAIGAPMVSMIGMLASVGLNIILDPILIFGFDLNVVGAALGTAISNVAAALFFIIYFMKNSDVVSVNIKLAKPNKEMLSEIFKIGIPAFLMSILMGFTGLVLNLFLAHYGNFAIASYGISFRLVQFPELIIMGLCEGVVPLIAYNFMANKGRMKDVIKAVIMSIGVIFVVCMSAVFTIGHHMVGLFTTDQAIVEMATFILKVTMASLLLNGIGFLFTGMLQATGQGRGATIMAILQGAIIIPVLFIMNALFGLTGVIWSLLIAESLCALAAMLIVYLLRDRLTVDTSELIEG

Staphylococcus aureus [4] = test: Antimicrobial activity against Staphylococcus aureus SA-1199B expressing wild type norA by microdilution method; type: organism-based; settings: in vivo
Method in brief: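 Broth microdilution MIC per CLSI guidelines. ATCC 25923 is norA wild-type. SA-1199B overexpresses norA and carries an A116E GrlA substitution.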

CYP3A4 = CYP3A4 (Homo sapiens, UniProt P08684); test: (§2) Inhibition of human recombinant CYP3A4 at 10 uM using beetle D-luciferin as substrate by CYP450-Glo assay; type: ADME; settings: recombinant CYP3A4, probe beetle D-luciferin
Method in brief: (§3)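 Luminescent P450-Glo assay in which recombinant human CYP3A4 or CYP2D6 converts a beetle D-luciferin derivative to D-luciferin. Compound was tested at 1 and 10 µM.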

[5] = Drug metabolism in mouse liver microsomes assessed as compound hydroxylation at 50 uM in presence of NADPH regenerating system incubated for 120 mins by UPLC/MS analysis; type: ADME, microsome; settings: 2 h
Method in brief: (§4)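 1 mg/mL mouse liver microsomes in 0.1 M Tris-HCl pH 7.4 with test compound at 50 µM, DMSO up to ~3%. Preincubated 5 min at 37 °C, then started with NADPH regeneration system. Stopped at 120 min with cold methanol and centrifuged. Supernatant analysed by UPLC/MS (ESI, tandem quadrupole).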

[6] = biological target: Quinolone resistance protein NorA (Staphylococcus aureus, UniProt P0A0J7, A116E); test: Inhibition of NorA in Staphylococcus aureus SA-1199B expressing GrlA A116E mutant assessed as reduction in EtBr efflux incubated for 5 mins by fluorescence based assay
Method in brief: (§5)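 Cells were grown overnight in cation-supplemented Mueller-Hinton broth at 35 °C and subcultured to OD600 0.7–0.8. They were loaded at OD600 0.8 with 25 µM EtBr plus 100 µM CCCP (final) for 20 min at room temperature. Cells were then resuspended in fresh broth with or without compound, 50 µM for the single-point screen or a concentration series for IC50. Fluorescence (ex 485/em 645 nm) was read for 5 min. Inhibition was calculated from the fluorescence decrease versus untreated cells. Biological triplicate, each run twice.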

[7] = Drug metabolism in mouse liver microsomes assessed as compound oxidation at 50 uM in presence of NADPH regenerating system incubated for 120 mins by UPLC/MS analysis; type: ADME, microsome; settings: 2 h; method in brief: as §4
[8] = biological target: T2, Quinolone resistance protein NorA (Staphylococcus aureus) (UniProt P0A0J7); test: Inhibition of NorA in Staphylococcus aureus SA-1199B expressing GrlA A116E mutant assessed as reduction in EtBr efflux at 50 uM incubated for 5 mins by fluorescence based assay; method in brief: as §5
T2 sequence (whole entry): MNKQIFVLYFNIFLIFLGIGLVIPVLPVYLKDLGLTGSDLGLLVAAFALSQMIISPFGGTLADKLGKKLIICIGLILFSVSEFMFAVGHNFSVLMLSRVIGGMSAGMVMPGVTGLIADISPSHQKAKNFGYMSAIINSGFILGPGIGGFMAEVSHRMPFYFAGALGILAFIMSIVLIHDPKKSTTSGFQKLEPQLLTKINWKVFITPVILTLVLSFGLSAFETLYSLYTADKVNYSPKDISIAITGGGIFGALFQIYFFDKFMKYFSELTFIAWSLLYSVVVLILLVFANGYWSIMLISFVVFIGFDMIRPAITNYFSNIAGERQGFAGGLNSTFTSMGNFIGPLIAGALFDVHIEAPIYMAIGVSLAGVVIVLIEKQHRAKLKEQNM

[9] = Drug metabolism in mouse liver microsomes assessed as compound demethylation at 50 uM in presence of NADPH regenerating system incubated for 120 mins by UPLC/MS analysis; type: ADME, microsome; settings: 2 h, in the assay text read “hydroxylation and ring opening” for “demethylation”; method in brief: as §4
[10] = biological target: T1, Multidrug export protein MepA (Staphylococcus aureus (strain NCTC 8325)); test: Inhibition of MepA in Staphylococcus aureus SA-K2886 assessed as synergistic potentiation of EtBr-induced antimicrobial activity by measuring […] at 1.56 ug/ml by microdilution method based Checkerboard assay (reference value: 25 ug/ml); method in brief: as §1
[11] = biological target: T2, Quinolone resistance protein NorA (Staphylococcus aureus); test: Inhibition of NorA in Staphylococcus aureus SA-K2378 assessed as synergistic potentiation of ciprofloxacin-induced antimicrobial activity at 0.78 ug/ml by microdilution method based Checkerboard assay
[12] = Selectivity index, ratio of CC50 for human THP1 cells to inhibition of NorA in Staphylococcus aureus SA-1199B expressing GrlA A116E mutant assessed as minimal potentiating drug concentration causing 8 fold reduction in ciprofloxacin MIC by microdilution method based Checkerboard assay; type: toxicity; settings: read-out: Selectivity Index
Method in brief: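 CC50 cells (HepG2 for […], THP-1 for […]) were grown to confluence in RPMI 1640 with 10% FCS, penicillin and streptomycin. They were exposed 24 h at 37 °C to 0–250 µg/mL. Viability was read by ATP bioluminescence, triplicate. CC50 is the concentration reducing cell number 50% versus untreated.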

Cytochrome P450 3A4 = Cytochrome P450 3A4 (Homo sapiens, UniProt P08684); test: as §2; type: ADME; settings: recombinant enzyme, 10 µM; method in brief: as §3
[13] = Drug metabolism in mouse liver microsomes assessed as oxidation at open piperidine ring or at hydroxylate at 50 uM in presence of NADPH regenerating system incubated for 120 mins by UPLC/MS analysis; type: ADME, microsome; settings: 2 h; method in brief: as §4

CYP3A4, sequence (P08684 whole entry): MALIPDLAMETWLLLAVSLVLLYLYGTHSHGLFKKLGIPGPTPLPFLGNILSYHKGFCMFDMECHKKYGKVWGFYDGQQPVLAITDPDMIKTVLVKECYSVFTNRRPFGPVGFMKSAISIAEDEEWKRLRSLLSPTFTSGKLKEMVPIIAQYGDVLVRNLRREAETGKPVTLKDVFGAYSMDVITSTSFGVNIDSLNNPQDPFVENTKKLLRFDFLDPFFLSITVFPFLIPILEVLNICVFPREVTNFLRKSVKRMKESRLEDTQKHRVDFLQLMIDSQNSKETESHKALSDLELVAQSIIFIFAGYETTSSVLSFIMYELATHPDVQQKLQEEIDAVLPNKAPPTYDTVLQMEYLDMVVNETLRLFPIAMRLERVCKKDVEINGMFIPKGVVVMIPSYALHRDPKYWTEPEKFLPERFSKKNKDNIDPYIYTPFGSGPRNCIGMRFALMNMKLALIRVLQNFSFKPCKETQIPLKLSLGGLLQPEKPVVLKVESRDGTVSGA
Cytochrome P450 3A4, sequence (P08684 whole entry): as above

## CCCOc1ccc(-c2cc(OCCN3CCc4cc(OC)c(OC)cc4C3)c3cc(OC)c(OC)cc3n2)cc1
Staphylococcus aureus [1]
  Activity: inactive
Staphylococcus aureus [2]
  Activity: Non-Toxic
[3]
  MIC: < 1.56 µg/mL
Staphylococcus aureus [4]
  MIC: > 100 µg/mL
CYP3A4
  inhibition at 10 µM: ≤ 60%
[5]
  Drug metabolism: Metabolite_Detected
[6]
  IC50: 1100 nM
[7]
  Drug metabolism: Metabolite_Detected
[8]
  inhibition: 94.1%

## CCCOc1ccc(-c2cc(OCCN3CCCCC3)c3cc(OC)ccc3n2)cc1
[9]
  Drug metabolism: Metabolite_Detected
Staphylococcus aureus [1]
  Activity: inactive
[10]
  MIC: < 1.56 µg/mL
[11]
  fold change (FC): 8
Staphylococcus aureus [2]
  Activity: Non-Toxic
[12]
  selectivity ratio: > 128
Staphylococcus aureus [4]
  MIC: > 100 µg/mL
Cytochrome P450 3A4
  inhibition (INH): Not Active
[6]
  IC50: 4200 nM
[13]
  Drug metabolism: Metabolite_Detected
[8]
  inhibition: 97.6%
